Test results from ChEMBL document CHEMBL3393056, “Identification of nicotinamide phosphoribosyltransferase (NAMPT) inhibitors with no evidence of CYP3A4 time-dependent inhibition and improved aqueous solubility” (Bioorg Med Chem Lett, 2015).

Assays:
[1] = Half life in rat at 1 mg/kg, iv; assay type: ADME, organism-based; set-up: dose 1 mg/kg, route intravenous; conditions: in vivo
Procedure, shortened: (§1)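 Male Sprague Dawley rats and male beagle dogs were dosed IV at 1 mg/kg or orally at 5 mg/kg. Plasma concentration–time profiles were followed. Each time point is the mean from three separate animals.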

[2] = Cmax in rat at 5 mg/kg, po; assay type: ADME, organism-based; set-up: dose 5 mg/kg, route oral; conditions: in vivo; procedure, shortened: as §1
[3] = Oral bioavailability in rat at 5 mg/kg; assay type: ADME, organism-based; conditions: in vivo; procedure, shortened: as §1
[4] = Clearance in rat at 1 mg/kg, iv; assay type: ADME, organism-based; set-up: dose 1 mg/kg, route intravenous; conditions: in vivo; procedure, shortened: as §1
[5] = Volume of distribution at steady state in rat at 1 mg/kg, iv; assay type: ADME, organism-based; set-up: dose 1 mg/kg, route intravenous; conditions: in vivo, read-out: Vdss; procedure, shortened: as §1
[6] = AUC in rat at 5 mg/kg, po; assay type: ADME, organism-based; set-up: dose 5 mg/kg, route oral; conditions: plasma; procedure, shortened: as §1
[7] = Clearance in dog at 1 mg/kg, iv; assay type: ADME, organism-based, Canis lupus familiaris; set-up: dose 1 mg/kg, route intravenous; conditions: in vivo; procedure, shortened: as §1
[8] = Cmax in dog at 5 mg/kg, po; assay type: ADME, organism-based, Canis lupus familiaris; set-up: dose 5 mg/kg, route oral; conditions: in vivo; procedure, shortened: as §1
[9] = Volume of distribution at steady state in dog at 1 mg/kg, iv; assay type: ADME, organism-based, Canis lupus familiaris; set-up: dose 1 mg/kg, route intravenous; conditions: in vivo, read-out: Vdss; procedure, shortened: as §1
[10] = Oral bioavailability in dog at 5 mg/kg; assay type: ADME, organism-based, Canis lupus familiaris; conditions: in vivo; procedure, shortened: as §1
[11] = Half life in dog at 1 mg/kg, iv; assay type: ADME, organism-based, Canis lupus familiaris; set-up: dose 1 mg/kg, route intravenous; conditions: in vivo; procedure, shortened: as §1
[12] = AUC in dog at 5 mg/kg, po; assay type: ADME, organism-based, Canis lupus familiaris; set-up: dose 5 mg/kg, route oral; conditions: plasma; procedure, shortened: as §1

CC(C)CN1CCC([S@](=O)c2ccc(CNC(=O)c3cc4ccncc4o3)cc2)CC1
half-life [1]: 0.93 h | Cmax [2]: 70 nM | bioavailability [3]: 31% | clearance [4]: 225 mL/min/kg | Vd [5]: 17 L/kg | AUC [6]: 0.27 µM·h

O=C(NCc1ccc(S(=O)(=O)c2cc(F)cc(F)c2)cn1)c1cc2ccncc2o1
clearance [7]: 6.7 mL/min/kg | Cmax [8]: 4700 nM | half-life [1]: 1 h | Vd [9]: 1.6 L/kg | Cmax [2]: 1000 nM | bioavailability [10]: 115% | bioavailability [3]: 61% | clearance [4]: 40 mL/min/kg | half-life [11]: 4.7 h | AUC [12]: 33 µM·h | Vd [5]: 2 L/kg | AUC [6]: 3.3 µM·h

O=C(NCc1ccc([S@@](=O)c2cc(F)cc(F)c2)cn1)c1cc2ccncc2o1
half-life [1]: 0.6 h | Cmax [2]: 1000 nM | bioavailability [3]: 62% | clearance [4]: 105 mL/min/kg | Vd [5]: 3 L/kg | AUC [6]: 1.2 µM·h

CC(C)n1cc(S(=O)(=O)c2ccc(CNC(=O)c3cc4ccncc4o3)nc2)cn1
clearance [7]: 9.8 mL/min/kg | Cmax [8]: 8600 nM | half-life [1]: 2.3 h | Vd [9]: 1 L/kg | Cmax [2]: 1500 nM | bioavailability [10]: 141% | bioavailability [3]: 74% | clearance [4]: 55 mL/min/kg | half-life [11]: 1.5 h | AUC [12]: 28 µM·h | Vd [5]: 3.2 L/kg | AUC [6]: 3 µM·h
